From ChEMBL document CHEMBL4689842, “EUbOPEN Chemogenomics Library wave 1” (2021)

System: HEK-293T
Assay: Multiplex assay against HEK293T;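 for Population Tubulin-Different-Phenotype (%): share of the cells with healthy nuclei that show this phenotype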
Type: toxicity, cell-based
Settings: human
Summary of the method: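 Four dyes were applied at seeding to live cells: Hoechst33342, BioTracker Green Microtubule Cytoskeleton Dye, MitoTracker Red and Annexin V Alexa Fluor 680. Imaging after compound addition used a CQ1 microscope at 37°C and 5% CO2. CellPathfinder machine-learning gating then sorted cells into Hoechst high-intensity objects or normal cells, normal cells into healthy, pyknosed or fragmented nuclei, and pyknosed cells into mitotic or apoptotic, with tubulin, mitochondrial-mass and membrane-permeability phenotypes given as per cents of healthy-nucleus cells.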

[1] = 12 h, 1 µM, compound concentration 1 uM, replicate 1
[2] = 12 h, 1 µM, compound concentration 1 uM, replicate 2
[3] = 12 h, 10 µM, compound concentration 10 uM, replicate 1
[4] = 12 h, 10 µM, compound concentration 10 uM, replicate 2
[5] = 24 h, 1 µM, compound concentration 1 uM, replicate 1
[6] = 24 h, 1 µM, compound concentration 1 uM, replicate 2
[7] = 24 h, 10 µM, compound concentration 10 uM, replicate 1
[8] = 24 h, 10 µM, compound concentration 10 uM, replicate 2
[9] = 48 h, 1 µM, compound concentration 1 uM, replicate 1
[10] = 48 h, 1 µM, compound concentration 1 uM, replicate 2
[11] = 48 h, 10 µM, compound concentration 10 uM, replicate 1
[12] = 48 h, 10 µM, compound concentration 10 uM, replicate 2

## CCCn1c(=O)c2[nH]c(C34CC5CC(CC3C5)C4)nc2n(CCC)c1=O [ROLOFYLLINE]
[1]
  Population Apoptotic (%): 63%
  Population Fragmented Nuclei (%): 14%
  Population Healthy Nuclei (%): 30%
  Population Hoechst High Intensity Objects (%): 15%
  Population Membrane Permeable-Phenotype (%): 3%
  Population Mitochondria Different-Phenotype (%): 84%
  Population Mitotic Cells (%): 36%
  Population Normal (%): 84%
  Population Pyknosed Nuclei (%): 55%
  Population Tubulin-Different-Phenotype (%): 70%
  Total Cell Count: 200
[2]
  Population Apoptotic (%): 12%
  Population Fragmented Nuclei (%): 6%
  Population Healthy Nuclei (%): 43%
  Population Hoechst High Intensity Objects (%): 4%
  Population Membrane Permeable-Phenotype (%): 10%
  Population Mitochondria Different-Phenotype (%): 18%
  Population Mitotic Cells (%): 87%
  Population Normal (%): 95%
  Population Pyknosed Nuclei (%): 50%
  Population Tubulin-Different-Phenotype (%): 15%
  Total Cell Count: 185
[3]
  Population Apoptotic (%): 78%
  Population Fragmented Nuclei (%): 12%
  Population Healthy Nuclei (%): 28%
  Population Hoechst High Intensity Objects (%): 15%
  Population Membrane Permeable-Phenotype (%): 1%
  Population Mitochondria Different-Phenotype (%): 96%
  Population Mitotic Cells (%): 21%
  Population Normal (%): 84%
  Population Pyknosed Nuclei (%): 59%
  Population Tubulin-Different-Phenotype (%): 80%
  Total Cell Count: 256
[4]
  Population Apoptotic (%): 41%
  Population Fragmented Nuclei (%): 5%
  Population Healthy Nuclei (%): 24%
  Population Hoechst High Intensity Objects (%): 9%
  Population Membrane Permeable-Phenotype (%): 12%
  Population Mitochondria Different-Phenotype (%): 84%
  Population Mitotic Cells (%): 58%
  Population Normal (%): 90%
  Population Pyknosed Nuclei (%): 69%
  Population Tubulin-Different-Phenotype (%): 87%
  Total Cell Count: 143
[5]
  Population Apoptotic (%): 50%
  Population Fragmented Nuclei (%): 14%
  Population Healthy Nuclei (%): 32%
  Population Hoechst High Intensity Objects (%): 22%
  Population Membrane Permeable-Phenotype (%): 1%
  Population Mitochondria Different-Phenotype (%): 77%
  Population Mitotic Cells (%): 49%
  Population Normal (%): 77%
  Population Pyknosed Nuclei (%): 53%
  Population Tubulin-Different-Phenotype (%): 83%
  Total Cell Count: 212
[6]
  Population Apoptotic (%): 15%
  Population Fragmented Nuclei (%): 4%
  Population Healthy Nuclei (%): 59%
  Population Hoechst High Intensity Objects (%): 3%
  Population Membrane Permeable-Phenotype (%): 11%
  Population Mitochondria Different-Phenotype (%): 17%
  Population Mitotic Cells (%): 85%
  Population Normal (%): 96%
  Population Pyknosed Nuclei (%): 36%
  Population Tubulin-Different-Phenotype (%): 38%
  Total Cell Count: 228
[7]
  Population Apoptotic (%): 77%
  Population Fragmented Nuclei (%): 13%
  Population Healthy Nuclei (%): 31%
  Population Hoechst High Intensity Objects (%): 14%
  Population Membrane Permeable-Phenotype (%): 2%
  Population Mitochondria Different-Phenotype (%): 97%
  Population Mitotic Cells (%): 22%
  Population Normal (%): 85%
  Population Pyknosed Nuclei (%): 54%
  Population Tubulin-Different-Phenotype (%): 71%
  Total Cell Count: 255
[8]
  Population Apoptotic (%): 40%
  Population Fragmented Nuclei (%): 7%
  Population Healthy Nuclei (%): 38%
  Population Hoechst High Intensity Objects (%): 7%
  Population Membrane Permeable-Phenotype (%): 22%
  Population Mitochondria Different-Phenotype (%): 75%
  Population Mitotic Cells (%): 60%
  Population Normal (%): 92%
  Population Pyknosed Nuclei (%): 53%
  Population Tubulin-Different-Phenotype (%): 87%
  Total Cell Count: 150
[9]
  Population Apoptotic (%): 50%
  Population Fragmented Nuclei (%): 20%
  Population Healthy Nuclei (%): 27%
  Population Hoechst High Intensity Objects (%): 23%
  Population Membrane Permeable-Phenotype (%): 4%
  Population Mitochondria Different-Phenotype (%): 61%
  Population Mitotic Cells (%): 49%
  Population Normal (%): 76%
  Population Pyknosed Nuclei (%): 52%
  Population Tubulin-Different-Phenotype (%): 70%
  Total Cell Count: 227
[10]
  Population Apoptotic (%): 8%
  Population Fragmented Nuclei (%): 6%
  Population Healthy Nuclei (%): 78%
  Population Hoechst High Intensity Objects (%): 4%
  Population Membrane Permeable-Phenotype (%): 14%
  Population Mitochondria Different-Phenotype (%): 7%
  Population Mitotic Cells (%): 91%
  Population Normal (%): 95%
  Population Pyknosed Nuclei (%): 15%
  Population Tubulin-Different-Phenotype (%): 30%
  Total Cell Count: 417
[11]
  Population Apoptotic (%): 64%
  Population Fragmented Nuclei (%): 18%
  Population Healthy Nuclei (%): 31%
  Population Hoechst High Intensity Objects (%): 12%
  Population Membrane Permeable-Phenotype (%): 4%
  Population Mitochondria Different-Phenotype (%): 98%
  Population Mitotic Cells (%): 35%
  Population Normal (%): 87%
  Population Pyknosed Nuclei (%): 50%
  Population Tubulin-Different-Phenotype (%): 87%
  Total Cell Count: 257
[12]
  Population Apoptotic (%): 67%
  Population Fragmented Nuclei (%): 11%
  Population Healthy Nuclei (%): 55%
  Population Hoechst High Intensity Objects (%): 7%
  Population Membrane Permeable-Phenotype (%): 16%
  Population Mitochondria Different-Phenotype (%): 62%
  Population Mitotic Cells (%): 32%
  Population Normal (%): 92%
  Population Pyknosed Nuclei (%): 32%
  Population Tubulin-Different-Phenotype (%): 86%
  Total Cell Count: 185
